Assay results reported in ChEMBL document CHEMBL4118255, “Synthesis and antibacterial evaluation of novel 11-O-aralkylcarbamoyl-3-O-descladinosylclarithromycin derivatives” (2018).
≈ marks a conversion by molar mass, not a printed value.

Tests used:
Type in all cases: functional
[1] = test system: Staphylococcus aureus; experiment: Antibacterial activity against erythromycin-susceptible Staphylococcus aureus ATCC 25923 after 24 hrs by […]; conditions: ATCC 25923, 24 h
[2] = test system: Escherichia coli; experiment: Antibacterial activity against penicillin-susceptible Escherichia coli ATCC 25922 incubated for 24 hrs by […]; conditions: ATCC 25922, 24 h
[3] = test system: Streptococcus pyogenes; experiment: Antibacterial activity against erythromycin-susceptible Streptococcus pyogenes after 24 hrs […]
[4] = test system: Pseudomonas aeruginosa; experiment: Antibacterial activity against penicillin-susceptible Pseudomonas aeruginosa ATCC 27853 incubated for 24 hrs by […]; conditions: ATCC 27853, 24 h
[5] = test system: Bacillus subtilis; experiment: Antibacterial activity against erythromycin-susceptible Bacillus subtilis ATCC 9372 after 24 hrs by tube-dilution method; conditions: ATCC 9372, 24 h
In short: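 MIC by standard NCCLS broth microdilution. Reference macrolides clarithromycin and azithromycin run alongside.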

[6] = test system: Staphylococcus aureus; experiment: Antibacterial activity against methicillin-resistant Staphylococcus aureus ATCC 43300 after 24 hrs by tube-dilution method; conditions: ATCC 43300, 24 h
In short: (§1)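 MIC determined by the NCCLS-recommended standard broth microdilution method against erythromycin-resistant S. pneumoniae strains (A22072 mef, B1 erm, AB11 erm plus mef) and methicillin-resistant S. aureus ATCC43300.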

[7] = test system: Streptococcus pneumoniae; experiment: Antibacterial activity against erythromycin-resistant Streptococcus pneumoniae B1 harboring ermB gene after 24 hrs by tube-dilution method; conditions: B1, 24 h; in short: as §1
[8] = test system: Streptococcus pneumoniae; experiment: Antibacterial activity against erythromycin-resistant Streptococcus pneumoniae A22072 harboring mefA gene after 24 hrs by […]; conditions: A22072, 24 h
[9] = test system: Streptococcus pneumoniae; experiment: Antibacterial activity against erythromycin-resistant Streptococcus pneumoniae AB11 harboring ermB and mefA genes after 24 hrs by tube-dilution method; conditions: AB11, 24 h; in short: as §1
[10] = test system: Streptococcus pyogenes; experiment: Antibacterial activity against erythromycin-resistant Streptococcus pyogenes R1 after 24 hrs by tube-dilution method; conditions: R1, 24 h
[11] = test system: Streptococcus pyogenes; experiment: Potency index, ratio of azithromycin MIC to compound MIC for erythromycin-resistant Streptococcus pyogenes R1
[12] = test system: Streptococcus pyogenes; experiment: Potency index, ratio of clarithromycin MIC to compound MIC for erythromycin-resistant Streptococcus pyogenes R1
[13] = test system: Streptococcus pneumoniae; experiment: Potency index, ratio of azithromycin MIC to compound MIC for erythromycin-resistant Streptococcus pneumoniae A22072 harboring mefA gene
[14] = test system: Streptococcus pneumoniae; experiment: Potency index, ratio of clarithromycin MIC to compound MIC for erythromycin-resistant Streptococcus pneumoniae A22072 harboring mefA gene
[15] = test system: Streptococcus pneumoniae; experiment: Potency index, ratio of azithromycin MIC to compound MIC for erythromycin-resistant Streptococcus pneumoniae AB11 harboring ermB and mefA gene
[16] = test system: Streptococcus pneumoniae; experiment: Potency index, ratio of clarithromycin MIC to compound MIC for erythromycin-resistant Streptococcus pneumoniae AB11 harboring ermB and mefA gene
[17] = test system: Staphylococcus aureus; experiment: Potency index, ratio of azithromycin MIC to compound MIC for methicillin-resistant Staphylococcus aureus ATCC 43300
[18] = test system: Staphylococcus aureus; experiment: Potency index, ratio of clarithromycin MIC to compound MIC for methicillin-resistant Staphylococcus aureus ATCC 43300
[19] = test system: Streptococcus pneumoniae; experiment: Potency index, ratio of azithromycin MIC to compound MIC for erythromycin-resistant Streptococcus pneumoniae B1 harboring ermB gene
[20] = test system: Streptococcus pneumoniae; experiment: Potency index, ratio of clarithromycin MIC to compound MIC for erythromycin-resistant Streptococcus pneumoniae B1 harboring ermB gene

`CC[C@H]1OC(=O)[C@H](C)[C@@H](OC(=O)Cc2cccnc2)[C@H](C)[C@@H](O[C@@H]2O[C@H](C)C[C@H](N(C)C)[C@H]2O)[C@](C)(OC)C[C@@H](C)C(=O)[C@H](C)[C@@H](OC(=O)NCCNC(=O)c2ccc(C3CCCCC3)cc2)[C@]1(C)O` showed an MIC [1] of 2 µg/mL (≈ 2.04 µM), an MIC [2] of 128 µg/mL (≈ 130 µM) and an MIC [3] of 0.5 µg/mL (≈ 0.51 µM). The MIC [4] was 128 µg/mL (≈ 130 µM), the MIC [5] was 4 µg/mL (≈ 4.08 µM) and the MIC [6] was 32 µg/mL (≈ 32.6 µM). It also gave an MIC [7] of 64 µg/mL (≈ 65.2 µM), an MIC [8] of 1 µg/mL (≈ 1.02 µM) and an MIC [9] of 32 µg/mL (≈ 32.6 µM). For the same molecule, the MIC [10] was 32 µg/mL (≈ 32.6 µM), the Ratio [11] was 4 and the Ratio [12] was 4.
With `CC[C@H]1OC(=O)[C@H](C)[C@@H](OC(=O)Cc2cccnc2)[C@H](C)[C@@H](O[C@@H]2O[C@H](C)C[C@H](N(C)C)[C@H]2O)[C@](C)(OC)C[C@@H](C)C(=O)[C@H](C)[C@@H](OC(=O)NCCNC(=O)C#Cc2cccc3ccccc23)[C@]1(C)O` the MIC [1] was 4 µg/mL (≈ 4.11 µM), the MIC [2] was > 128 µg/mL and the MIC [3] was 0.125 µg/mL (≈ 0.128 µM). The MIC [4] was > 128 µg/mL, the MIC [5] was 2 µg/mL (≈ 2.06 µM) and the MIC [6] was 64 µg/mL (≈ 65.8 µM). The MIC [7] was 32 µg/mL (≈ 32.9 µM), the MIC [8] was 1 µg/mL (≈ 1.03 µM) and the MIC [9] was 16 µg/mL (≈ 16.4 µM). The MIC [10] was 32 µg/mL (≈ 32.9 µM), the Ratio [11] was 4 and the Ratio [12] was 4.
Molecule `CC[C@H]1OC(=O)[C@H](C)[C@@H](OC(=O)Cc2cccnc2)[C@H](C)[C@@H](O[C@@H]2O[C@H](C)C[C@H](N(C)C)[C@H]2O)[C@](C)(OC)C[C@@H](C)C(=O)[C@H](C)[C@@H](OC(=O)NCCNC(=O)c2cc([N+](=O)[O-])cc([N+](=O)[O-])c2)[C@]1(C)O` has an MIC [1] of 1 µg/mL (≈ 1.01 µM), an MIC [2] of 64 µg/mL (≈ 64.7 µM) and an MIC [3] of 0.015 µg/mL (≈ 0.0152 µM). It also gave an MIC [4] of 64 µg/mL (≈ 64.7 µM), an MIC [5] of 1 µg/mL (≈ 1.01 µM) and an MIC [6] of 64 µg/mL (≈ 64.7 µM). It also gave an MIC [7] of 32 µg/mL (≈ 32.4 µM), an MIC [8] of 0.5 µg/mL (≈ 0.506 µM) and an MIC [9] of 4 µg/mL (≈ 4.04 µM). For the same molecule, the MIC [10] was 128 µg/mL (≈ 129 µM), the Ratio [13] was 8 and the Ratio [14] was 4. For the same molecule, the Ratio [15] was 32 and the Ratio [16] was 32.
`CC[C@H]1OC(=O)[C@H](C)[C@@H](OC(=O)Cc2cccnc2)[C@H](C)[C@@H](O[C@@H]2O[C@H](C)C[C@H](N(C)C)[C@H]2O)[C@](C)(OC)C[C@@H](C)C(=O)[C@H](C)[C@@H](OC(=O)NCCNC(=O)c2ccc([N+](=O)[O-])cc2N)[C@]1(C)O` showed an MIC [1] of 1 µg/mL (≈ 1.04 µM), an MIC [2] of 64 µg/mL (≈ 66.7 µM) and an MIC [3] of 0.03 µg/mL (≈ 0.0313 µM). It also gave an MIC [4] of 64 µg/mL (≈ 66.7 µM), an MIC [5] of 1 µg/mL (≈ 1.04 µM) and an MIC [6] of 64 µg/mL (≈ 66.7 µM). It also gave an MIC [7] of 16 µg/mL (≈ 16.7 µM), an MIC [8] of 0.25 µg/mL (≈ 0.261 µM) and an MIC [9] of 4 µg/mL (≈ 4.17 µM). For the same molecule, the MIC [10] was 128 µg/mL (≈ 133 µM), the Ratio [17] was 4 and the Ratio [18] was 4. It also gave a Ratio [13] of 16, a Ratio [14] of 8 and a Ratio [19] of 8. The Ratio [20] was 8, the Ratio [15] was 32 and the Ratio [16] was 32.
